In the library only some 4.1% were active in any assay of this set; here they are far more common.
Cl transport mod: KCC2 cotransporter modulators, thallium flux, primary screen, cell-based, HEK293 KCC2, FluoZin-2 fluorescence, MLSMR. Solute carrier family 12 member 5 (Homo sapiens), Q9H2X9. KCC2 cells, thallium flux FluoZin-2 fluorescence. B-score of Tl+ flux slope (higher = more flux/activation; lower = inhibition) at 10 µM. 2.2% of 190,000 active;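 active = thallium flux slope and its plate-corrected score both differing from the plate sample mean at a set confidence after two filtering rounds, in either direction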;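 also: slope of fluorescence scaled to starting intensity during 10 to 20 s after thallium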
Target sequence (Q9H2X9 whole entry, looked up): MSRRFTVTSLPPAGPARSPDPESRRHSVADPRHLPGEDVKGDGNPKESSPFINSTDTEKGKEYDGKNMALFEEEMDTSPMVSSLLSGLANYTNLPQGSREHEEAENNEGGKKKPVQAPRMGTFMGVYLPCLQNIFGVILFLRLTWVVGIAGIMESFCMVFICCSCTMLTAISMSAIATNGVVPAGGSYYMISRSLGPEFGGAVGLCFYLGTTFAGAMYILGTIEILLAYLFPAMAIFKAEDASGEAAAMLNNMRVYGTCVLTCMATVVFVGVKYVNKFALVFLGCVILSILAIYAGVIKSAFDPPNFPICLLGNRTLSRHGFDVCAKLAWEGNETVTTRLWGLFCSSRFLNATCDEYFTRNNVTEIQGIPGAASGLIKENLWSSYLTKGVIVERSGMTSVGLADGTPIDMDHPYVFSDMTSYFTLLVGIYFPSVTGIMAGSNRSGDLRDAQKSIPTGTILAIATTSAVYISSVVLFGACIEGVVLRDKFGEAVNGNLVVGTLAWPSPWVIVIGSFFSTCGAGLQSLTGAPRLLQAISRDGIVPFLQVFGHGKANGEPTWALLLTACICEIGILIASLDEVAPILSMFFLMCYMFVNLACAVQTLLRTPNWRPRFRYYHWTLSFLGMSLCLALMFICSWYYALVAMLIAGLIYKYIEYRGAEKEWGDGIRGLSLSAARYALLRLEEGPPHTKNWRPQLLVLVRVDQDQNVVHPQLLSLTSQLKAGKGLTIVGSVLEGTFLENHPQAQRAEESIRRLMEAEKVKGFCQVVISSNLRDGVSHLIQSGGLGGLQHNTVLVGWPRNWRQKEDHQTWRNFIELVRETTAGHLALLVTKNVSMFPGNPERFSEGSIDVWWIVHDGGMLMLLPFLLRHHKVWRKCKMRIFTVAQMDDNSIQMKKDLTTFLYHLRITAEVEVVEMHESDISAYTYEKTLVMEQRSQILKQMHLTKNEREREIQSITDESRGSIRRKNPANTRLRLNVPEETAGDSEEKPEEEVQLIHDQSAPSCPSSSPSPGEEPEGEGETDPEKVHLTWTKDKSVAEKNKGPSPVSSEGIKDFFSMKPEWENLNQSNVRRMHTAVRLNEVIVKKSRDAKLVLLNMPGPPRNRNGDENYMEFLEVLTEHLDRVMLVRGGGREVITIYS
KCNQ1 block: inhibitors of human KCNQ1 channel, primary screen, cell-based, thallium flux, high-throughput. Potassium voltage-gated channel subfamily KQT member 1 (Homo sapiens), P51787. CHO-K1 KCNQ1, FluxOR thallium flux fluorescence; stronger effect = higher value. B-score at 10 µM. 1.3% of 310,000 active. AID 2642, 2010;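 active = compounds whose thallium flux B-score, printed positive for inhibition, exceeds three library SD while starting fluorescence stays within three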;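 also: channel opened by potassium depolarization with thallium stimulus after 20 min compound exposure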
KCNQ1 act: potentiators or activators of KCNQ1 channel, primary screen, cell-based, thallium flux, high-throughput; Potassium voltage-gated channel subfamily KQT member 1 (Homo sapiens), P51787; CHO-K1 KCNQ1, thallium flux FluxOR fluorescence; stronger effect = higher value; B-score at 10 µM; 0.35% of 310,000 active; AID 2648, 2010;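 active = fluorescence ratio B-score, a plate-corrected score, at least three library SD, with initial intensity B-score within 5 SD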
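Medium – assay buffer, equal DMSO in all wells · Material – CHO-K1 cell line with stable KCNQ1 potassium channel expression · Signal – kinetic FluxOR thallium fluorescence, 10-s 1-Hz baseline, 110-s post-stimulus read · Compound – single concentration per compound, DMSO matched to controls · Schedule – 37 °C overnight plating, 90-min dark dye load, 20-min compound pretreatment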
KCNK9 block: KCNK9 potassium channel inhibitors, primary screen, HEK293 cells, thallium flux | 1.2% of 310,000 active | Potassium channel subfamily K member 9 (Homo sapiens), Q9NPC2 | FluxOR thallium flux fluorescence; stronger effect = lower value | B-score at 10 µM | AID 488922, 2010;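 active = ratio B-score over 3 SD below the library mean, with starting fluorescence within 5 SD of its mean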;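 also: negative B-score means less thallium flux so channel inhibition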
hERG protect: hERG rescue from dofetilide block, primary screen, cell-based, CHO-hERG, FluxOR thallium flux, dofetilide IC70; dofetilide IC70 present; activation (rescue from dofetilide block), less the hit threshold, % at 10 µM; 0.51% of 310,000 active; AID 1511, 2009;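 active = activation above the mean of controls blocked by dofetilide plus 5 SD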;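 also: thallium influx through hERG after potassium depolarization seen as dye fluorescence rise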
KCNK3 block: human KCNK3 channel inhibitors, primary screen, CHO cells, FluxOR thallium flux, B-score; B-score at 10 µM; 0.84% of 340,000 active; FluxOR fluorescence; stronger effect = lower value; AID 602410, 2012;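 active = B-score under library mean minus 4 SD, starting fluorescence ratio at most library mean plus 5 SD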;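 also: more negative B-score means stronger inhibition of thallium flux through KCNK3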
KCNK3 confirm: retest of human KCNK3 channel inhibitors, confirmation, CHO cells, FluxOR thallium flux, triplicate | 99% of 2,400 active | AID 651638, 2012 | ratio percent of control, % at 10 µM | FluxOR fluorescence; 0% buffer, 100% carvedilol maximal block | shares compounds with KCNK3 block;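 active = ratio percent of control, averaged over triplicates, above buffer control mean plus 5 SD, cut at about 64% in these data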;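 also: ratio is the fluorescence rise from min to max over baseline after thallium stimulus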
KCNK3 noninduced: thallium flux inhibition in non-induced cells, primary screen, counter-screen for KCNK3 inhibitor project, cell-based, non-induced KCNK3 line, FluxOR thallium, triplicate. 40% of 2,400 active. non-induced KCNK3 parental cells; stronger effect = lower value. shares compounds with KCNK3 block. thallium flux ratio (lower = more inhibition) at 10 µM;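 active = thallium flux ratio, averaged over three wells, more than 5 SD below the buffer control mean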;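 also: host cells are CHO cells without KCNK3 induction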
Each line names hits and unclear results; the compound was inactive in the other large screens (follow-up assays come after a bar, where shown).

COc1ccc(Cl)cc1C(=O)NCCCSc1ccccc1	KCNK3 block -9.2 (no result: Cl transport mod) | KCNK3 confirm 112 | KCNK3 noninduced 0.16
Cc1[nH]c(=S)c(C#N)c(C)c1Cc1ccccc1	none (no result: Cl transport mod)
Cc1cccc(-n2c(SCc3ccc([N+](=O)[O-])cc3)nnc2-c2c[nH]c3ccccc23)c1	KCNK3 block -10.9 | KCNK3 confirm 107.7 | KCNK3 noninduced 0.155
O=C(CSc1nc2sc3c(c2c(=O)n1Cc1ccco1)CCC3)N1CCc2ccccc21	none (no result: KCNQ1 block, KCNQ1 act, KCNK9 block, hERG protect, KCNK3 block)
O=c1c(-c2ccccc2)nnc2sc(COc3ccc(Br)cc3)nn12	none (no result: Cl transport mod)
COc1ccc(Cc2nnc(SCC(=O)c3ccc4c(c3)NC(=O)CO4)o2)cc1	none (no result: Cl transport mod)
N#Cc1nc(-c2ccco2)oc1N1CCN(c2cccc(Cl)c2)CC1	KCNK3 block -9.61 | KCNK3 confirm 111.3 | KCNK3 noninduced inactive
CCOC(=O)/C(=C/C=C1\Sc2ccccc2N1CC)C(C)=O	none
COc1ccc2[nH]cc(CCNC(=O)Cn3cc(C)c(=O)[nH]c3=O)c2c1	none (no result: Cl transport mod, KCNQ1 block, KCNQ1 act, KCNK9 block, hERG protect)
O=C(Nc1cccc(-c2nc3ccccc3[nH]2)c1)c1ccccn1	KCNK9 block -7.07, KCNK3 block -12.6 (no result: Cl transport mod) | KCNK3 confirm 108.7 | KCNK3 noninduced inactive
Cc1cc(C)cc(OC(C)C(=O)Nc2ccccc2C(=O)NCc2cccnc2)c1 (stereo not drawn)	KCNK3 block -9.73 (no result: Cl transport mod) | KCNK3 confirm 84.0 | KCNK3 noninduced 0.157
C(=C\c1ccccc1)/C=N/N1CCN(Cc2ccccc2)CC1	none
O=C(N/C=C/c1ccco1)Nc1cccc(Cl)c1	KCNQ1 block 6, KCNK3 block -9.32 | KCNK3 confirm 93.7 | KCNK3 noninduced 0.143
O=C(NCCc1ccccc1)c1ccc2c(=O)[nH]c3c(C(=O)NCC4CCCO4)sc(=S)n3c2c1 (stereo not drawn)	KCNQ1 block 8, KCNK3 block -12 (no result: Cl transport mod) | KCNK3 confirm 118 | KCNK3 noninduced inactive
Cc1cc(C)cc(OCC(=O)Nc2ccccc2N2CCCCC2)c1	KCNK3 block -10.2 | KCNK3 confirm 94.0 | KCNK3 noninduced inactive
COc1ccc(OC)c(C2(O)CSC(=Nc3cccnc3)N2Cc2ccco2)c1 (stereo not drawn)	KCNK3 block -11 | KCNK3 confirm inactive | KCNK3 noninduced inactive
COCCCN(C(=S)Nc1cc(Cl)cc(Cl)c1)C(C)c1ccccn1 (stereo not drawn)	KCNQ1 block 8, KCNK3 block -11 | KCNK3 confirm 123 | KCNK3 noninduced 0.16
NC(=S)N/N=C/c1c(O)ccc2ccccc12	none
CC(C)CCOC(=O)C[N+](C)(C)CCOC1CC2CCC1(C)C2(C)C (stereo not drawn)	none
O=C(NCc1ccccc1)c1cccc(COc2ccccc2Cl)c1	KCNQ1 block 6, KCNK3 block -12 | KCNK3 confirm 112 | KCNK3 noninduced inactive
Cc1ccc(S(=O)(=O)N2CCN(C(=O)COC(=O)c3ccc(Cl)c(S(N)(=O)=O)c3)CC2)c(C)c1	none (no result: Cl transport mod, KCNQ1 block, KCNQ1 act, KCNK9 block, hERG protect)
CC(C)(C)C(=O)Nc1cccc(-c2nc3ccccc3[nH]2)c1	KCNK3 block -10.6 (no result: Cl transport mod) | KCNK3 confirm 93.3 | KCNK3 noninduced inactive
Cc1cccn2c(=O)c(/C=C(\C#N)S(=O)(=O)c3ccccc3)c(N3CCN(Cc4ccccc4)CC3)nc12	KCNK3 block -10 (no result: Cl transport mod) | KCNK3 confirm 108 | KCNK3 noninduced inactive
Cc1ccc(NC(=O)Cn2nc(C(=O)O)c3ccccc3c2=O)cc1S(=O)(=O)N1CCCCCC1	none (no result: Cl transport mod, KCNQ1 block, KCNQ1 act, KCNK9 block, hERG protect)
CC(=O)OC(COc1cccc(C)c1)Cn1cnc2ccccc21 (stereo not drawn)	KCNK3 block -9.42 | KCNK3 confirm 126.0 | KCNK3 noninduced 0.159
CCOc1ccc(CCNC(=O)Cn2ncn3nc(-c4ccc(OC)cc4)cc3c2=O)cc1OCC	none (no result: Cl transport mod)
Nc1cc(S(=O)(=O)N2CCCCC2)ccc1Oc1ccc(Cl)cc1	KCNK3 block -9.05 | KCNK3 confirm 112.3 | KCNK3 noninduced inactive
Cc1ccc(-c2nc(C(Cl)Cl)c3ccccc3n2)cc1	KCNK3 block -9.19 | KCNK3 confirm 114.0 | KCNK3 noninduced inactive
CCOCCCN(Cc1cc2cc(C)cc(C)c2[nH]c1=O)C(=O)N(CC)CC	none
c1ccc(C2COC(c3cccs3)=N2)cc1 (stereo not drawn)	none
Cc1noc(C)c1COc1cccc(C(=O)Oc2ccc3c(c2)OCO3)c1	KCNK3 block -8.8 | KCNK3 confirm 96 | KCNK3 noninduced inactive
Cc1ccc(C(=O)OC(C)C(=O)N(C)C2CCCCC2)cc1S(=O)(=O)N1CCCCC1 (stereo not drawn)	none (no result: Cl transport mod, KCNQ1 block, KCNQ1 act, KCNK9 block, hERG protect)
Cc1noc(C)c1COc1cccc(C(=O)OCCOc2ccc(F)cc2)c1	KCNK3 block -14 | KCNK3 confirm 116 | KCNK3 noninduced inactive
COC(=O)NCC(C)OC(=O)Nc1cccc(Cl)c1 (stereo not drawn)	none
Cc1ccc(NC(=S)N/N=C/c2ccc(OCCC(C)C)cc2)c(C)c1	none
COC(=O)C1=C(C)NC2=C(C(=O)c3ccccc32)C1c1cccc(OC)c1 (stereo not drawn)	none
O=C(Nc1ccccc1N1CCN(c2ccccc2)CC1)c1ccccc1F	KCNK3 block -9.74 | KCNK3 confirm 125.0 | KCNK3 noninduced 0.112
CC1CC(C)CN(S(=O)(=O)c2ccc(C(=O)N(C)Cc3ccccc3)cc2)C1 (stereo not drawn)	none (no result: Cl transport mod, KCNQ1 block, KCNQ1 act, KCNK9 block, hERG protect)
CCn1cc(CNC(=O)c2cccc([N+](=O)[O-])c2)c(C)n1	none
COc1ccccc1C(=O)NC(=O)COC(=O)c1oc2ccccc2c1C	none (no result: Cl transport mod, KCNQ1 block, KCNQ1 act, KCNK9 block, hERG protect)
O=C(NC1CCN(C(=O)N2c3ccccc3Sc3ccccc32)CC1)c1ccccc1F	KCNK3 block -11 | KCNK3 confirm 89 | KCNK3 noninduced inactive
CSc1nc(N2CCN(Cc3ccc4c(c3)OCO4)CC2)c2ccccc2n1	KCNK3 block -13 (no result: Cl transport mod) | KCNK3 confirm 112 | KCNK3 noninduced inactive
